Test results: ChEMBL document CHEMBL2157987, “Benzimidazole bearing oxadiazole and triazolo-thiadiazoles nucleus: design and synthesis as anticancer agents” (2012)

Tests used:
Assay type in all cases: functional
[1] = system: MDA-MB-435; assay: Cytotoxicity against human MDA-MB-435 cells after 48 hrs by SRB assay; conditions: MDA-MB-435, 48 h
Summary of the method: (§1)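 Five-dose NCI-60 panel screen: cells grown in RPMI 1640 with 5% FBS and 2 mM L-glutamine, preincubated 24 h at 37 °C, 5% CO2. Five 10-fold dilutions, 0.01–100 µM, applied for 48 h. Fixed with cold TCA (10% final), stained with 0.4% SRB, absorbance read at 515 nm. GI50, TGI and LC50 were taken from log concentration versus % growth curves using time-zero plates.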

[2] = system: SF-539; assay: Cytotoxicity against human SF539 cells after 48 hrs by SRB assay; conditions: SF-539, 48 h; summary of the method: as §1
[3] = system: HCT-116; assay: Cytotoxicity against human HCT116 cells after 48 hrs by SRB assay; conditions: HCT-116, 48 h; summary of the method: as §1
[4] = system: IGROV-1; assay: Cytotoxicity against human IGROV1 cells after 48 hrs by SRB assay; conditions: IGROV-1, 48 h; summary of the method: as §1
[5] = system: HCC 2998; assay: Cytotoxicity against human HCC2998 cells after 48 hrs by SRB assay; conditions: HCC 2998, 48 h; summary of the method: as §1
[6] = system: NCI-H322M; assay: Cytotoxicity against human NCI-H322M cells after 48 hrs by SRB assay; summary of the method: as §1
[7] = system: A498; assay: Cytotoxicity against human A498 cells after 48 hrs by SRB assay; conditions: A498, 48 h; summary of the method: as §1
[8] = system: SK-OV-3; assay: Cytotoxicity against human SKOV3 cells after 48 hrs by SRB assay; conditions: SK-OV-3, 48 h; summary of the method: as §1
[9] = system: UACC-257; assay: Cytotoxicity against human UACC257 cells after 48 hrs by SRB assay; conditions: UACC-257, 48 h
Summary of the method: (§2)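 Cells were grown in RPMI 1640 with 5% FBS and 2 mM L-glutamine, then held 24 h at 37 °C and 5% CO2 before dosing. TCA-fixed time-zero plates were kept. Compound was dissolved in DMSO and given at five 10-fold dilutions for 48 h. Cells were fixed with cold TCA (10% final), stained with 0.4% SRB and read at 515 nm. GI50, TGI and LC50 came from Ti/Tz/control growth formulas.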

[10] = system: MDA-MB-435; assay: Cytotoxicity against human MDA-MB-435 cells assessed as cell growth at 10 uM after 48 hrs by SRB assay; conditions: MDA-MB-435, 48 h, read-out: Activity
Summary of the method: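 NCI single-dose screen at 10 µM. Cells were incubated 48 h and the end point was read by sulforhodamine B protein staining. Results are given as percent growth of treated cells relative to untreated controls. Growth of 32% or less was counted as active.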

[11] = system: MOLT-4; assay: Cytotoxicity against human MOLT4 cells after 48 hrs by SRB assay; conditions: MOLT-4, 48 h; summary of the method: as §1
[12] = system: MDA-MB-231; assay: Cytotoxicity against human MDA-MB-231 cells after 48 hrs by SRB assay; conditions: MDA-MB-231, 48 h; summary of the method: as §1
[13] = system: SNB-75; assay: Cytotoxicity against human SNB75 cells after 48 hrs by SRB assay; conditions: SNB-75, 48 h; summary of the method: as §2
[14] = system: HL-60(TB); assay: Cytotoxicity against human HL-60(TB) cells after 48 hrs by SRB assay; conditions: HL-60, 48 h
Summary of the method: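 Human tumour line grown in RPMI 1640 with 5% FBS and 2 mM L-glutamine. Cells were plated and held 24 h at 37 °C/5% CO2 before dosing, and time-zero plates were TCA-fixed. Five 10-fold concentrations (0.01–100 µM) were added from DMSO stock and incubated 48 h. Cells were TCA-fixed, stained with 0.4% SRB and read at 515 nm. Values were calculated from growth curves relative to time-zero and control.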

[15] = system: HOP-92; assay: Cytotoxicity against human HOP92 cells after 48 hrs by SRB assay; conditions: HOP-92, 48 h; summary of the method: as §1
[16] = system: ACHN; assay: Cytotoxicity against human ACHN cells after 48 hrs by SRB assay; summary of the method: as §1
[17] = system: NCI-H460; assay: Cytotoxicity against human NCI-H460 cells after 48 hrs by SRB assay; conditions: NCI-H460, 48 h; summary of the method: as §1
[18] = system: OVCAR-3; assay: Cytotoxicity against human OVCAR3 cells after 48 hrs by SRB assay; conditions: OVCAR-3, 48 h; summary of the method: as §1
[19] = system: HOP-62; assay: Cytotoxicity against human HOP62 cells after 48 hrs by SRB assay; conditions: HOP-62, 48 h; summary of the method: as §1
[20] = system: U-251; assay: Cytotoxicity against human U251 cells after 48 hrs by SRB assay; conditions: U-251, 48 h; summary of the method: as §2
[21] = read-out: LC50 (the source's name)
[22] = read-out: pLC50 (the source's name) (converted)

Work on `Nc1cc(Br)c(-c2nnc(CCC(=O)c3nc4ccccc4[nH]3)o2)c(Br)c1` yielded a GI50 [1] of 1.55 µM, a CC50 [1, 21] of 8.83 µM and a TGI ([1]; read-out: TGI) of 3.71 µM. The CC50 [1, 22] was 8.91 µM, the TGI ([1]; read-out: pTGI (converted)) was 3.72 µM and the GI50 [2] was 17.4 µM. The CC50 [2, 21] was over 100 µM, the TGI ([2]; read-out: TGI) was 60.8 µM and the CC50 [2, 22] was over 100 µM. For the same compound, the TGI ([2]; read-out: pTGI (converted)) was 60.3 µM, the GI50 [3] was 8.32 µM and the CC50 [3, 21] was over 100 µM. The TGI ([3]; read-out: TGI) was over 100 µM, the CC50 [3, 22] was over 100 µM and the TGI ([3]; read-out: pTGI) was over 100 µM. The GI50 [4] was 5.89 µM, the LC50 ([4]; read-out: LC50) was over 100 µM and the TGI ([4]; read-out: TGI) was 62.7 µM. For the same compound, the LC50 ([4]; read-out: pLC50 (converted)) was over 100 µM, the TGI ([4]; read-out: pTGI (converted)) was 63.1 µM and the GI50 [5] was 11 µM. It also gave a CC50 [5, 21] of over 100 µM, a TGI ([5]; read-out: TGI) of 42.5 µM and a CC50 [5, 22] of over 100 µM. It also gave a TGI ([5]; read-out: pTGI (converted)) of 42.7 µM, a GI50 [6] of 8.13 µM and a CC50 [6, 21] of over 100 µM. The TGI ([6]; read-out: TGI) was over 100 µM, the CC50 [6, 22] was over 100 µM and the TGI ([6]; read-out: pTGI) was over 100 µM. For the same compound, the GI50 [7] was 0.661 µM, the CC50 [7, 21] was over 100 µM and the TGI ([7]; read-out: TGI) was 10.5 µM. It also gave a CC50 [7, 22] of over 100 µM, a TGI ([7]; read-out: pTGI (converted)) of 10.5 µM and a GI50 [8] of 22.4 µM. It also gave an LC50 ([8]; read-out: LC50) of over 100 µM, a TGI ([8]; read-out: TGI) of 80.5 µM and an LC50 ([8]; read-out: pLC50 (converted)) of over 100 µM. It also gave a TGI ([8]; read-out: pTGI (converted)) of 81.3 µM, a GI50 [9] of 7.59 µM and a CC50 [9, 21] of over 100 µM. For the same compound, the TGI ([9]; read-out: TGI) was over 100 µM, the CC50 [9, 22] was over 100 µM and the TGI ([9]; read-out: pTGI) was over 100 µM. It also gave a growth at 10 µM [10] of 5.71%, a GI50 [11] of 4.9 µM and a CC50 [11, 21] of over 100 µM. It also gave a TGI ([11]; read-out: TGI) of over 100 µM, a CC50 [11, 22] of over 100 µM and a TGI ([11]; read-out: pTGI) of over 100 µM. It also gave a GI50 [12] of 10.2 µM, an LC50 ([12]; read-out: LC50) of over 100 µM and a TGI ([12]; read-out: TGI) of 86.8 µM. The LC50 ([12]; read-out: pLC50 (converted)) was over 100 µM, the TGI ([12]; read-out: pTGI (converted)) was 87.1 µM and the GI50 [13] was 2.95 µM. The CC50 [13, 21] was over 100 µM, the TGI ([13]; read-out: TGI) was 20.5 µM and the CC50 [13, 22] was over 100 µM. It also gave a TGI ([13]; read-out: pTGI (converted)) of 20.4 µM, a GI50 [14] of 3.47 µM and a CC50 [14, 21] of over 100 µM. For the same compound, the TGI ([14]; read-out: TGI) was over 100 µM, the CC50 [14, 22] was over 100 µM and the TGI ([14]; read-out: pTGI) was over 100 µM. For the same compound, the GI50 [15] was 0.501 µM, the CC50 [15, 21] was over 100 µM and the TGI ([15]; read-out: TGI) was 19.9 µM. The CC50 [15, 22] was over 100 µM, the TGI ([15]; read-out: pTGI (converted)) was 20 µM and the GI50 [16] was 47.9 µM. It also gave an LC50 ([16]; read-out: LC50) of over 100 µM, a TGI ([16]; read-out: TGI) of over 100 µM and an LC50 ([16]; read-out: pLC50 (converted)) of over 100 µM. The TGI ([16]; read-out: pTGI) was over 100 µM, the GI50 [17] was 3.98 µM and the CC50 [17, 21] was over 100 µM. For the same compound, the TGI ([17]; read-out: TGI) was 20.1 µM, the CC50 [17, 22] was over 100 µM and the TGI ([17]; read-out: pTGI (converted)) was 20 µM. It also gave a GI50 [18] of 2.63 µM, an LC50 ([18]; read-out: LC50) of over 100 µM and a TGI ([18]; read-out: TGI) of 6.98 µM. For the same compound, the LC50 ([18]; read-out: pLC50 (converted)) was over 100 µM, the TGI ([18]; read-out: pTGI (converted)) was 6.92 µM and the GI50 [19] was 23.4 µM. For the same compound, the CC50 [19, 21] was over 100 µM, the TGI ([19]; read-out: TGI) was over 100 µM and the CC50 [19, 22] was over 100 µM. The TGI ([19]; read-out: pTGI) was over 100 µM, the GI50 [20] was 3.47 µM and the CC50 [20, 21] was over 100 µM. For the same compound, the TGI ([20]; read-out: TGI) was over 100 µM, the CC50 [20, 22] was over 100 µM and the TGI ([20]; read-out: pTGI) was over 100 µM.
